# Reference: paper PMC8486320 (Journal of medicinal chemistry, 2021)
# Where no end group is shown, it is not given here. The star is where a group is joined. Crotonyl(E) = C/C=C/C(=O)*
# How the values were obtained:
# GAS41 YEATS domain = GAS41 YEATS domain (Homo sapiens, UniProt O95619); assay: AlphaScreen assay, GAS41 YEATS / H3K27ac peptide; format: binding
# ENL = target: T1, ENL (Homo sapiens, UniProt Q03111); assay: Competitive peptide pulldown, ENL with H3K9ac; format: binding
# T1 sequence (Q03111 1-145): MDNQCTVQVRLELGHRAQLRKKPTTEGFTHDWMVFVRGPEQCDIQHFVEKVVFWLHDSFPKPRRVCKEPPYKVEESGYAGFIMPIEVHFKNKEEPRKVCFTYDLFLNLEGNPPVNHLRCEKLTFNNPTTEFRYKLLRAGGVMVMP
# YEATS2 YEATS domain = target: T2, YEATS2 YEATS domain (Homo sapiens, UniProt Q9ULM3); assay: AlphaScreen assay, YEATS2 YEATS / H3K27cr peptide; format: binding
# T2 sequence (Q9ULM3 201-332): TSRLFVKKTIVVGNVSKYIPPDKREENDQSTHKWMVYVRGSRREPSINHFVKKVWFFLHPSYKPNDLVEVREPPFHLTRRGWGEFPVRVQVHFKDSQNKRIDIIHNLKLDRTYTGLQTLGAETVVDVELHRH
# GAS41 [1] = target: T3, GAS41 (Homo sapiens, UniProt O95619); assay: Competitive peptide pulldown, GAS41 with H3K27ac; format: binding; conditions: 20 μM compound
# T3 sequence (O95619 whole entry): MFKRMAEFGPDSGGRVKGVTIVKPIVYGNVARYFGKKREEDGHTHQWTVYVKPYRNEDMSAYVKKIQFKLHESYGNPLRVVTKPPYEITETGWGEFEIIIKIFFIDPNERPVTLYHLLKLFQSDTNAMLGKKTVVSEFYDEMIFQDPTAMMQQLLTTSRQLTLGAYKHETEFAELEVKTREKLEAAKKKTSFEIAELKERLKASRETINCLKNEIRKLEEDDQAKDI
# YEATS2 = target: T4, YEATS2 (Homo sapiens, UniProt Q9ULM3); assay: Competitive peptide pulldown, YEATS2 with H3K27cr; format: binding; conditions: 20 μM compound
# T4 sequence (Q9ULM3 201-332): T2 sequence (Q9ULM3 201-332)
# AF9 = target: T5, AF9 (Homo sapiens, UniProt P42568); assay: Competitive peptide pulldown, AF9 with H3K9ac; format: binding; conditions: 20 μM compound
# T5 sequence (P42568 1-145): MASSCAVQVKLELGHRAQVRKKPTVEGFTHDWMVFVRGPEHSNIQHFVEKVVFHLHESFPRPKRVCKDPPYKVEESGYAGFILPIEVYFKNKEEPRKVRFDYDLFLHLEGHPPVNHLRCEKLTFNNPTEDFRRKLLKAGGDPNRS
# MV4;11 cells [2] = assay: Combinatorial treatment of compound 7 and JQ1, MV4; format: cell-based, human; conditions: 7 0 to 20 μM, JQ1 0–200 nM, Combenefit
# In short: (§1)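 Leukaemia cells kept in RPMI-1640 with 10% FBS were given DMSO, test compound, JQ1, or the two combined at a concentration matrix for 6 days. Viability was read by CellTiter-Glo luminescence as % surviving relative to DMSO. Drug interaction was scored as synergy using Combenefit.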
# HOXA9 gene expression = assay: qRT-PCR of HOXA9 gene expression in MOLM13 cells; format: cell-based, human
# In short: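 MOLM13 cells were treated with test compound or DMSO. Total RNA was extracted and reverse-transcribed, and HOXA9 was quantified by SYBR Green real-time PCR. Expression was normalised to GAPDH by the comparative Ct method; mean ± SEM, n = 3, two-tailed Student's t test.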
# ENL YEATS domain [3] = target: T6, ENL YEATS domain (Homo sapiens, UniProt Q03111); assay: 1H,15N HSQC NMR titration of ENL YEATS domain; format: binding; conditions: 15N-labelled His-ENL, ligand titrated
# T6 sequence (Q03111 1-148): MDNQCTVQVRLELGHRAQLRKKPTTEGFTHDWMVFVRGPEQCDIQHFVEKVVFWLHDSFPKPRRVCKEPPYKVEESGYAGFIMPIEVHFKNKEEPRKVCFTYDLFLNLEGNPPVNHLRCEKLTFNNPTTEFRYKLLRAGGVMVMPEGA
# In short: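 15N-labelled YEATS domain was expressed in E. coli Rosetta-2 (DE3) pLysS in NH4Cl minimal medium (0.5 mM IPTG, 18 h, 16 °C) and purified by Ni-NTA then size exclusion. 1H,15N HSQC spectra were recorded at 298 K, 600 MHz, on 0.2 mM protein in 25–50 mM Tris-HCl pH 7.5, 150 mM NaCl, 0.2 mM TCEP, 10% D2O. Test compound or H3K27cr peptide (aa 22–31) was added stepwise at set protein:ligand molar ratios.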
# MV4;11 cells [4] = assay: Cell growth inhibition assay; format: cell-based, human; conditions: compared with MOLM13 (5 and 10 μM), 3 days
# Caco-2 cell monolayers = assay: Caco-2 cell permeability assay; format: in vitro ADME; conditions: 10 μM, 2 hours, A-B direction
# In short: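 Flux was measured across polarised Caco-2 monolayers in triplicate, with ranitidine, talinolol and warfarin as controls. Apparent permeability (Papp) was calculated for the apical-to-basolateral direction.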
# U2OS cells = assay: Cell growth inhibition assay; format: cell-based, human; conditions: even at 50 μM, ENL-independent cell line
# ENL protein = target: T7, ENL protein (Homo sapiens, UniProt Q03111); assay: Cellular thermal shift assay; format: cell-based; conditions: 20 μM, 5 h
# T7 sequence (Q03111 1-559): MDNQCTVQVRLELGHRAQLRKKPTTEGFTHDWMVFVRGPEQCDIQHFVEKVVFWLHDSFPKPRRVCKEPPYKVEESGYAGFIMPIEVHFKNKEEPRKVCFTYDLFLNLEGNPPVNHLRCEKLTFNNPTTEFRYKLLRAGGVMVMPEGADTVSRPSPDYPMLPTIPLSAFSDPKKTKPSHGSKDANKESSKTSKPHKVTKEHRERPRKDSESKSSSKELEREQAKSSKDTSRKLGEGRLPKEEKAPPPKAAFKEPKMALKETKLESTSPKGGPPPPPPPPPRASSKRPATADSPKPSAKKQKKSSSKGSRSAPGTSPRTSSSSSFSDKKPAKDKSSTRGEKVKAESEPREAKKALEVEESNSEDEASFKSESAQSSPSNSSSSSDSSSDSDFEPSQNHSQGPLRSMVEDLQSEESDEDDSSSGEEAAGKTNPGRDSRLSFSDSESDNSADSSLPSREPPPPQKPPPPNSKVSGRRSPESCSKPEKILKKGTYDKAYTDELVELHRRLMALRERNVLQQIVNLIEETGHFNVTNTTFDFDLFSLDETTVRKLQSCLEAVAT
# In short: (§2)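 Cells were incubated with 20 µM test compound for 5 h, washed three times in PBS and resuspended in PBS with protease inhibitors (about 3 million cells per aliquot). Aliquots were heated 3 min at the indicated temperatures, then held 2 min at room temperature. Cells were lysed with NP40/glycerol/DTT buffer plus three liquid-nitrogen/37 °C freeze-thaw cycles, and cleared at 13,000 rpm, 4 °C, 10 min. Soluble protein was read by western blot.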
# AF9 proteins = target: T8, AF9 proteins (Homo sapiens, UniProt P42568); assay: Cellular thermal shift assay; format: cell-based; conditions: HeLa cells, 20 μM, 5 h
# T8 sequence (P42568 1-568): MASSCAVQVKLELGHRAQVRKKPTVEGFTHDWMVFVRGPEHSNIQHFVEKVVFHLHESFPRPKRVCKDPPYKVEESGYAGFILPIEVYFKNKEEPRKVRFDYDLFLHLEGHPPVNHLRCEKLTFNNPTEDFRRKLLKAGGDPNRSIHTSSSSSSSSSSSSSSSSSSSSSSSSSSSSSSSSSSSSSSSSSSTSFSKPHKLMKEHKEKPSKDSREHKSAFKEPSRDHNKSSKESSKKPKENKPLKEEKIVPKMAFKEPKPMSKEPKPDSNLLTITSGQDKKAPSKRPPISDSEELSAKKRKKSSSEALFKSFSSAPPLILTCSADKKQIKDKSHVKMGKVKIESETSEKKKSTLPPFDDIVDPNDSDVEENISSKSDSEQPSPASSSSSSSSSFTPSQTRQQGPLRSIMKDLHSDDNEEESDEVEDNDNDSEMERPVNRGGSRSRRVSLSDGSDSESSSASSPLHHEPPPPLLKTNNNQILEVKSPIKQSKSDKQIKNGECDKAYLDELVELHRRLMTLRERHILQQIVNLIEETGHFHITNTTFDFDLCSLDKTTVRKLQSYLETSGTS
# In short: as §2
# GAS41 [5] = target: T3, GAS41; assay: Cellular thermal shift assay; format: cell-based; conditions: MV4;11 and MOLM13 cells, 20 μM, 5 h, vs DMSO
# In short: as §2
# MOLM13 cells = assay: Combinatorial treatment of compound 7 and JQ1, MOLM13; format: cell-based, human; conditions: 7 0 to 20 μM, JQ1 0–200 nM, Combenefit
# In short: as §1
# ENL YEATS domain [6] = target: T9, ENL YEATS domain (Homo sapiens, UniProt Q03111); assay: AlphaScreen assay, His-ENL YEATS / biotin-H3K9ac interaction; format: binding; conditions: SAR comparison with 11 or 6
# T9 sequence (Q03111 1-145): T1 sequence (Q03111 1-145)
# Chain of GAS41 YEATS domain (O95619 whole entry, the tested form may be a part): as the sequence (O95619 whole entry) above
molecule,measurement,setting,value
CSc1ccc(CNC(=O)c2ccc3nncn3c2)cc1 [compound 1],inhibition of GAS41 YEATS domain (IC50 measurement),GAS41 YEATS domain,no detectable inhibition
same,inhibition of ENL binding to H3K9ac,ENL; 5 μM compound,strongly inhibited
same,inhibition of YEATS2 YEATS domain (IC50 measurement),YEATS2 YEATS domain,no detectable inhibition
same,inhibition of GAS41 binding to acylated histone peptide,GAS41 [1],none of these compounds showed notable inhibition
same,inhibition of YEATS2 binding to acylated histone peptide,YEATS2,none of these compounds showed notable inhibition
same,inhibition of AF9 binding to acylated histone peptide,AF9,none of these compounds showed notable inhibition
"CN(C)Cc1ccc(CNC(=O)c2ccc3nncn3c2)cc1 [compound 7, N-(4-((dimethylamino)methyl)benzyl)-[1,2,4]triazolo[4,3-a]pyridine-6-carboxamide]",interaction with JQ1 in killing leukemia cells,MV4;11 cells [2],synergistic effect
same,lowest drug concentration effectively suppressing HOXA9 gene expression,HOXA9 gene expression,2.5 µM
same,"chemical shift perturbations, exchange regime on the NMR timescale",ENL YEATS domain [3],intermediate to slow exchange regime
same,inhibition of ENL binding to H3K9ac,ENL; 5 μM compound,strongly inhibited
same,inhibition of MV4;11 cell growth,MV4;11 cells [4],about double amounts of the compound were needed to achieve similar levels of inhibition
same,Caco-2 permeability,Caco-2 cell monolayers,comparable to 11
same,inhibition of GAS41 binding to acylated histone peptide,GAS41 [1],none of these compounds showed notable inhibition
same,inhibition of YEATS2 binding to acylated histone peptide,YEATS2,none of these compounds showed notable inhibition
same,response of U2OS cell growth to treatment,U2OS cells,little or no response
same,inhibition of AF9 binding to acylated histone peptide,AF9,none of these compounds showed notable inhibition
same,thermal stability of ENL protein (CETSA),ENL protein; HeLa cells,stabilized ENL
same,thermal stability of ENL protein (CETSA),"ENL protein; MV4;11 and MOLM13 cells, vs DMSO",bound and stabilized ENL proteins
same,thermal stability of AF9 protein (CETSA),AF9 proteins,stabilized ENL but not AF9 proteins
same,thermal stability of GAS41 protein (CETSA),GAS41 [5],little or no difference
same,interaction with JQ1 in killing leukemia cells,MOLM13 cells,synergistic effect
"O=C(NCc1ccc(CN2CCC2)cc1)c1ccc2nncn2c1 [compound 11, N-(4-(azetidin-1-ylmethyl)benzyl)-[1,2,4]triazolo[4,3-a]pyridine-6-carboxamide]",inhibition of ENL binding to H3K9ac,ENL; 1 μM compound,strongly inhibited
same,inhibition of GAS41 binding to acylated histone peptide,GAS41 [1],none of these compounds showed notable inhibition
same,inhibition of YEATS2 binding to acylated histone peptide,YEATS2,none of these compounds showed notable inhibition
same,inhibition of AF9 binding to acylated histone peptide,AF9,none of these compounds showed notable inhibition
"O=C(NCc1cccc(CN2CCC2)c1)c1ccc2nncn2c1 [compound 15, N-(3-(azetidin-1-ylmethyl)benzyl)-[1,2,4]triazolo[4,3-a]pyridine-6-carboxamide]",inhibition potency compared with parent compound,ENL YEATS domain [6],did not result in any increase of potency
"CC(NC(=O)c1ccc2nncn2c1)c1ccc(CN2CCC2)cc1 (centres unmarked) [compound 16, N-(1-(4-(azetidin-1-ylmethyl)phenyl)ethyl)-[1,2,4]triazolo[4,3-a]pyridine-6-carboxamide]",inhibition potency compared with parent compound,ENL YEATS domain [6],greatly reduced the inhibition potency
"O=C(NCc1ccc(CNc2ncc(F)cn2)cc1)c1ccc2nncn2c1 [compound 24, N-(4-(((5-fluoropyrimidin-2-yl)amino)methyl)benzyl)-[1,2,4]triazolo[4,3-a]pyridine-6-carboxamide]",inhibition of ENL binding to H3K9ac,ENL; 1 μM compound,strongly inhibited
same,inhibition of GAS41 binding to acylated histone peptide,GAS41 [1],none of these compounds showed notable inhibition
same,inhibition of YEATS2 binding to acylated histone peptide,YEATS2,none of these compounds showed notable inhibition
same,inhibition of AF9 binding to acylated histone peptide,AF9,none of these compounds showed notable inhibition
"H3K27cr peptide: histone H3 residues 22–31 with a crotonylation at K27 (TKAARK(Crotonyl(E))SAPA; UniProt P68431 23-32, looked up, fragment) [reference compound]","chemical shift perturbations, exchange regime on the NMR timescale",ENL YEATS domain [3],intermediate to fast exchange regime
